Assay [1] in a line: inhibitors of TNFa-induced NFkB p65 translocation, primary screen, imaging, HUVEC, MLSMR starter and 10KST1 sets (AID 438;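 active means inhibition above 20% together with a positive visual image hit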;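 further: compound added about 3h40 before a 20 min TNFalpha stimulation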;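 on inhibition: signal is the nuclear over cytoplasmic p65 intensity ratio per well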). The settings on record: HUVEC TNFa-induced p65 nuclear translocation; cell count: measured here: nuclei count (cytotoxicity indicator), at 2.08 µM; inhibition: at 2 µM, stronger effect = higher value, 0% TNFa-plus-vehicle, 100% no-TNFa wells.
A short description of assay [2]: inhibitors of mutant huntingtin aggregation, primary screen, imaging, exon1htt(103Q)mCFP cells, high-content imaging (AID 483;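 active means visual image review flags a hit and inhibition of aggregation exceeds 20%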;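 further: compound exposure lasted 3 days before fixation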;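 on nuclei count: percent of the per-plate median nuclei count of sample wells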). Conditions: exon1htt(103Q)mCFP cell line, aggregate imaging, at 2 µM; inhibition of aggregation: stronger effect = higher value; nuclei count: measured here: cell count, toxicity.
Assay [3] can be described thus: inhibitors of E-selectin induction by TNFa, primary screen, imaging, HUVEC, immunofluorescence, MLSMR starter and 10KST1 sets (AID 487;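 active means visually confirmed hit in the image check and inhibition above 20%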;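 on inhibition: signal is fraction of cell area covered by stained E-selectin grains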;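 on nuclei count: 100% = median nuclei count of all wells on the same plate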). Conditions: HUVEC TNFalpha-induced E-selectin immunofluorescence imaging, at 2 µM; inhibition: stronger effect = higher value; nuclei count: measured here: cell number, toxicity.
For assay [4], the target named is Voltage-gated potassium channel subunit beta-2 (Rattus norvegicus) (UniProt P62483). Kind of assay: KvBeta enzyme negative modulators, primary screen, biochemical, NADPH fluorescence (AID 622;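 active means fluorescence slope higher than the sample average by over 3 SD, cut at about -0.22 in these data, passing the limit was not always enough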;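 further: slope of raw intensity against log time taken from 70 to 1610 s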). Conditions: recombinant KvBeta, 4-cyanobenzaldehyde reduction, at 10 µM, stronger effect = higher value.
Voltage-gated potassium channel subunit beta-2 (Rattus norvegicus), sequence (P62483 whole entry, looked up): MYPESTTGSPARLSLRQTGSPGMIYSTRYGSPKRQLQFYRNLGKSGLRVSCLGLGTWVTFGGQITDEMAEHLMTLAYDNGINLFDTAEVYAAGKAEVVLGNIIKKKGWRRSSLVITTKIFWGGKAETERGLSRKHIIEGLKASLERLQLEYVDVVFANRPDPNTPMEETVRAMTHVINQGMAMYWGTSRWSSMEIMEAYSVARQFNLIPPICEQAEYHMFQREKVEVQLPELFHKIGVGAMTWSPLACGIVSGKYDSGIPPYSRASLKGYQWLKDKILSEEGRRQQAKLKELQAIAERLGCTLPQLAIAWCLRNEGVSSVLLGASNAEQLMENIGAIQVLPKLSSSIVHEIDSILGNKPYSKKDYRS
Assay [5] shares this target. Kind of assay: KvBeta positive modulators, primary screen, biochemical, NADPH fluorescence (AID 623;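 active means NADPH fluorescence slope more negative than the mean of all samples by about 3 SD, 99.7% confidence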;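 further: fluorescence intensity change per second fitted from 20 to 320 s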). Conditions: Recombinant KvBeta, NADPH fluorescence decrease slope, 10 min; at 10 µM; stronger effect = lower value.
Assay [6] has as its target Muscarinic acetylcholine receptor M4 (Homo sapiens) (UniProt P08173). Put plainly: compounds altering M4/GIRK thallium flux, either direction, primary screen, M4 allosteric agonist project, cell-based, HEK293 M4/GIRK, BTC-AM (AID 625;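 active means fluorescence slope after compound addition differing from the mean of all tested samples at 99.7% confidence, mostly higher but some lower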;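 further: thallium influx through GIRK channels coupled to M4 in HEK293 cells with BTC-AM dye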). Conditions: at 10 µM, actives lie on both sides. The method in brief:
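Material – HEK293 cells with M4 receptor and GIRK channels · Buffer or medium – pH 7.3 thallium assay buffer · Doses – one dose, 10 µM final · Timing – cells overnight at 37 °C, BTC-AM loading 1 h, reads 2 min total · Measured by – kinetic fluorescence with BTC-AM dye · Controls – carbachol and DMSO controls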

A short description of assay [7]: inhibitors of Sendai virus-induced IRF3 signaling, primary screen, TLR/RLR signaling modifier project, cell-based, Sendai virus stimulus, luciferase, 10K MLSCN set (AID 602276).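 Further: firefly luciferase from ISG56 promoter only with Renilla not read in this screen; 0% = Sendai virus plus DMSO and 100% = medium plus DMSO without virus.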 Conditions: HEK293 RL24 IRF3 luciferase reporter, at 10 µM, stronger effect = higher value. A general note: Reporter assays use an easily measured gene product as a stand-in for the process of interest.

A short description of assay [8]: inhibitors of poly I:C-induced TLR3 signaling, primary screen, cell-based, poly I:C stimulus, luciferase, 10K MLSCN set (AID 602277;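 active means inhibition of the reporter signal at or above 50%; inactive means inhibition below 50%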). Conditions: HEK293-TLR3 RL24 IRF3 luciferase reporter, at 10 µM, stronger effect = higher value.

SMILES strings stand for the structures. Activity calls are given as the source filed them.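 How the source made its calls, unless noted: active means inhibition at or above 50% at 10 µM; inactive means inhibition below 50%.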

Muscarinic acetylcholine receptor M4 (Homo sapiens), sequence (P08173 whole entry, looked up): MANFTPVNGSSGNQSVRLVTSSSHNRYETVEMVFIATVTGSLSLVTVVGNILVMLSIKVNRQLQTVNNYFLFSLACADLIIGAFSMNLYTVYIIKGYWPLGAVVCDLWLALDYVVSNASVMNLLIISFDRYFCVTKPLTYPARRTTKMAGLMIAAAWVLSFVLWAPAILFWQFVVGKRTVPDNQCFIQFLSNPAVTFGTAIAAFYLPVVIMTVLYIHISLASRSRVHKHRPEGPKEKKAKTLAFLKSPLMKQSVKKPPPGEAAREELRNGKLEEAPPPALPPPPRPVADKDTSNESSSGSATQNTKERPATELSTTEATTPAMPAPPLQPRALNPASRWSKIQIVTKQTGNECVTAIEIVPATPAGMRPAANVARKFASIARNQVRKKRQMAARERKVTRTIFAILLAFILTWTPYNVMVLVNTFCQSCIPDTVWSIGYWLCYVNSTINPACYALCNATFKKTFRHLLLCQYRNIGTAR

For orientation: inhibition means the change of the read-out against control, counted positive when it falls. Take `CN(C(=O)c1ccncc1)C1CC(C)(C)N(O)C(C)(C)C1`: in assay [1], the cell count was determined as 344. For the same compound, the inhibition in assay [1] was 2.8% (inactive); in assay [3], -67.4% (inactive); in assay [7], -0.539% (inactive); in assay [8] it was 8.86% (inactive). Moreover, in assay [2], the inhibition of aggregation is -9.8% (inactive). In addition, the nuclei count turned out to be 103% in assay [2] and 119% in assay [3]. Also, the fluorescence slope in assay [4] is -0.592 (inactive); in assay [6], 0.00587 (inactive). Also, the NADPH fluorescence slope in assay [5] is -2.2e-05 (inactive).

Regarding `Cc1ccc(Cn2c(C)nc3c(c2=O)c2nc4ccccc4nc2n3Cc2ccco2)cc1`, the cell count in assay [1] came out at 623. Moreover, the inhibition was -5.4% (inactive) in assay [1], -33.1% (inactive) in assay [3], 16.5% (inactive) in assay [7] and 28.3% (inactive) in assay [8]. The inhibition of aggregation in assay [2] is -11% (inactive). The nuclei count in assay [2] was 111%; in assay [3], 91.7%. In addition, the fluorescence slope in assay [4] is -0.557 (inactive); in assay [6], 0.00181 (inactive). The NADPH fluorescence slope in assay [5] was -5.9e-05 (inactive).

For `Fc1c(F)c(F)c(CSc2nc3ccccc3[nH]2)c(F)c1F`, the cell count in assay [1] stood at 423. Besides, the inhibition is 0% (inactive) in assay [1], -40.6% (inactive) in assay [3], -6.35% (inactive) in assay [7] and -46.6% (inactive) in assay [8]. The inhibition of aggregation in assay [2] was 28.9% (inactive). In addition, the nuclei count stood at 82.8% in assay [2] and 86.2% in assay [3]. The fluorescence slope in assay [4] was -0.562 (inactive); in assay [6], 0.0075 (inactive). Moreover, the NADPH fluorescence slope in assay [5] was -3.7e-05 (inactive).

For the compound `COc1ccccc1NC(=O)CC(NCc1ccccc1)C(=O)O` (centres undefined), in assay [1], the cell count was 405. The inhibition in assay [1] was -8.3% (inactive); in assay [3] it was 14.4% (inactive); in assay [7] it was 8.88% (inactive); in assay [8] it was 5.77% (inactive). Further, the inhibition of aggregation in assay [2] is -9.7% (inactive). Also, the nuclei count in assay [2] amounted to 63.1%; in assay [3], 100%. Also, the fluorescence slope in assay [4] is -0.223 (inactive); in assay [6] it was 0.00589 (inactive). The NADPH fluorescence slope in assay [5] was -1.3e-05 (inactive).

`O=c1c2ccccc2cnn1-c1nc2ccccc2s1`: the cell count in assay [1] was determined as 480. The inhibition was -1% (inactive) in assay [1], -33.8% (inactive) in assay [3], 20.5% (inactive) in assay [7] and 93.6% (active) in assay [8]. In addition, in assay [2], the inhibition of aggregation was -5.1% (inactive). Besides, the figures for the nuclei count in assay [2] and in assay [3] were 98.1% and 117%, respectively. Besides, the fluorescence slope in assay [4] is -0.133 (inactive); in assay [6], 0.00555 (inactive). Besides, the NADPH fluorescence slope in assay [5] is -1.6e-05 (inactive).

Turning to `CCc1c(C)nc(N2CCN(Cc3ccccc3)CC2)[nH]c1=O`, in assay [1], the cell count was 623. The inhibition in assay [1] is -17.8% (inactive); in assay [3] it was -51.5% (inactive); in assay [7], 17.7% (inactive); in assay [8], 10.6% (inactive). In addition, in assay [2], the inhibition of aggregation was 17.3% (inactive). Further, the values for the nuclei count in assay [2] and in assay [3] were 120% and 106%, respectively. Besides, the fluorescence slope is -0.507 (inactive) in assay [4] and 0.00476 (inactive) in assay [6]. The NADPH fluorescence slope in assay [5] is 2.9e-05 (inactive).

In the case of `CCOC(=O)N1CCN(C(=O)CN(C)S(=O)(=O)c2ccc(OC)c(OC)c2)CC1`, in assay [1], the cell count came out at 464. For the same compound, the inhibition in assay [1] is 5.8% (inactive); in assay [3] it was 17.8% (inactive); in assay [7], 16.2% (inactive); in assay [8], 20.5% (inactive). For the same compound, the inhibition of aggregation in assay [2] is -12.7% (inactive). Moreover, the nuclei count in assay [2] was found to be 118%; in assay [3], 102%. The fluorescence slope in assay [4] is -0.614 (inactive); in assay [6], 0.00404 (inactive). For the same compound, the NADPH fluorescence slope in assay [5] was -3.8e-05 (inactive).

For `CCOC(=O)C1CCCN(C(=O)c2ccc(CS(=O)(=O)Cc3ccccc3C)o2)C1` (centres undefined), the cell count in assay [1] came out at 419. The inhibition in assay [1] was 10.9% (inactive); in assay [3], -57.8% (inactive); in assay [7] it was -2.6% (inactive); in assay [8], 5.13% (inactive). Besides, the inhibition of aggregation in assay [2] is 19.5% (inactive). For the same compound, the nuclei count came to 76.5% in assay [2] and 93.9% in assay [3]. Moreover, the fluorescence slope in assay [4] is -0.595 (inactive); in assay [6], 0.00695 (inactive). Further, the NADPH fluorescence slope in assay [5] was 4.2e-06 (inactive).

For the compound `CCN(CC)CCCN(Cc1cc2cc(OC)ccc2[nH]c1=O)C(=O)Nc1ccccc1`, the cell count in assay [1] came out at 327. Further, the inhibition was 7.1% (inactive) in assay [1], -31.9% (inactive) in assay [3], 17.1% (inactive) in assay [7] and 29.7% (inactive) in assay [8]. In assay [2], the inhibition of aggregation was -3.3% (inactive). The nuclei count was 86.4% in assay [2] and 105% in assay [3]. The fluorescence slope in assay [4] was -0.382 (inactive); in assay [6], 0.00643 (inactive). The NADPH fluorescence slope in assay [5] was -5.9e-06 (inactive).

For the compound `Cc1ccc(-n2ncc3c(N4CCN(c5ccc(F)cc5)CC4)ncnc32)c(C)c1`, in assay [1], the cell count is 514. The inhibition in assay [1] is -6.8% (inactive); in assay [3], 32.4% (inactive); in assay [7] it was -19.8% (inactive); in assay [8], -65.4% (inactive). In addition, the inhibition of aggregation in assay [2] is 4.6% (inactive). The nuclei count in assay [2] stood at 83.4%; in assay [3] it was 92.4%. Also, the values for the fluorescence slope in assay [4] and in assay [6] were -0.521 (inactive) and 0.00599 (inactive), respectively. In addition, in assay [5], the NADPH fluorescence slope was -0.000115 (inactive).

Regarding `O=c1cc(COn2nnc3ccc(C(F)(F)F)cc32)nc2sccn12`, the cell count in assay [1] was 379. The inhibition was -22% (inactive) in assay [1], -51.6% (inactive) in assay [3], -2.54% (inactive) in assay [7] and 14.9% (inactive) in assay [8]. The inhibition of aggregation in assay [2] is -2.2% (inactive). In addition, the nuclei count in assay [2] worked out at 109%; in assay [3] it was 141%. For the same compound, the fluorescence slope in assay [4] was -0.478 (inactive); in assay [6], 0.00817 (inactive). Also, in assay [5], the NADPH fluorescence slope was 3.2e-05 (inactive).

On to `Cc1ccc(-c2nnc(-c3ccc(Br)cc3)o2)o1`, for which the cell count in assay [1] is 454. Besides, the inhibition in assay [1] was 0.5% (inactive); in assay [3], -31.4% (inactive); in assay [7] it was -38.9% (inactive); in assay [8] it was -108% (inactive). In assay [2], the inhibition of aggregation is -10.6% (inactive). Besides, the results for the nuclei count in assay [2] and in assay [3] were 116% and 102%, respectively. Further, the fluorescence slope is -0.389 (inactive) in assay [4] and 0.00923 (inactive) in assay [6]. Besides, the NADPH fluorescence slope in assay [5] was -3e-05 (inactive).

For the compound `COCCn1c(SCC(=O)Nc2nnc(C)s2)nnc1-c1ccncc1`, the cell count in assay [1] was found to be 564. Besides, the inhibition in assay [1] was -7.5% (inactive); in assay [3], -32.1% (inactive); in assay [7] it was 18.4% (inactive); in assay [8], -2.25% (inactive). Further, the inhibition of aggregation in assay [2] is 7.7% (inactive). Also, the values for the nuclei count in assay [2] and in assay [3] were 99.2% and 115%, respectively. Also, the fluorescence slope in assay [4] is -0.172 (inactive); in assay [6] it was 0.00934 (inactive). In assay [5], the NADPH fluorescence slope is -1.8e-05 (inactive).

Consider `CCOC(=O)N1CCC(NC(=O)c2ccc3nc(N4CCOCC4)sc3c2)CC1`, for which, in assay [1], the cell count turned out to be 585. The inhibition in assay [1] is 2.2% (inactive); in assay [3], 36% (inactive); in assay [7] it was 12.9% (inactive); in assay [8], 12.3% (inactive). Also, the inhibition of aggregation in assay [2] was 0% (inactive). The nuclei count in assay [2] was found to be 112%; in assay [3] it was 90.8%. Moreover, the results for the fluorescence slope in assay [4] and in assay [6] were -0.591 (inactive) and 0.00698 (inactive), respectively. In addition, the NADPH fluorescence slope in assay [5] is 1.8e-05 (inactive).

Values taken from PubChem BioAssay.
